The nature of this data set: Toxicity liver stage against HepG2, at 10uM. Type of data set: cell-based. More on the design: test concentration 10 uM, cell line HepG2-A16-CD81EGFP. As to conditions: human, HepG2-A16-CD81EGFP cells; read-out: INHIBITION
The gist of the method:
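Uninfected HepG2-A16-CD81EGFP cells, 3 × 10^3 per well, 1536-well, plated on prespotted compound at 10 μM final, parasite-free screening media added to match infected plates; puromycin 10 μM positive, DMSO 0.5% negative; run in parallel with 48 h PbLuc assay at 37 °C, 5% CO2; viability by CellTiter-Glo luminescence, normalized to controls.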
Regarding `Cc1cc(N2CCC(O)CC2)nc(C)n1`, the cytotoxicity at 10 µM was -74.7%.

Regarding `CN1C[C@@H](F)[C@@H](OCc2nc3ccccc3n2C)C1`, the cytotoxicity at 10 µM was determined as 0.876%.

Turning to `O=C(CCc1ccc(-n2cnnn2)cc1)Nc1nncs1`, the cytotoxicity at 10 µM is -1.14%.

For `O=C(CCCn1cnc2ccccc2c1=O)Nc1nc[nH]n1`, the cytotoxicity at 10 µM was -4.84%.

For `CCOc1ccc(NC(=O)NCC(C)(O)c2cccs2)cc1` (stereo not drawn), the cytotoxicity at 10 µM was -0.579%.

Take `Cc1cc(C(O)CCNC(=O)COc2ccccc2C)c(C)o1` (stereo not drawn): the cytotoxicity at 10 µM was determined as 2.86%.

As for `O=C(C1CCOCC1)N1C[C@H]2CNC[C@H]2C1`, the cytotoxicity at 10 µM is -8.58%.

In the case of `CCCS(=O)(=O)N1CCC2(CC1)COCCN(C(C)=O)C2`, the cytotoxicity at 10 µM was found to be 15.9%.

In the case of `CN1C(=O)CC2(CCN(S(=O)(=O)c3cccs3)CC2)c2ccccc21`, the cytotoxicity at 10 µM stood at 1.86%.

For the compound `C[C@@H]1C[C@@H]2CCN(Cc3nccs3)C[C@H]2O1`, the cytotoxicity at 10 µM is -3.15%.

On to `COCCN1CCCC12CCCN(c1nncs1)C2` (stereo not drawn), for which the cytotoxicity at 10 µM amounted to 9.79%.

For the compound `O=S(=O)(C1CC1)N1CCn2c(Cn3cccn3)cnc2C1`, the cytotoxicity at 10 µM was 12.4%.

Take `Cn1nc(CN2CCCC2)c2c1CN(C(=O)c1ccncc1F)CC2`: the cytotoxicity at 10 µM was -154%.

Take `CCCS(=O)(=O)N1CCC2(CCCN(c3ncc(F)cn3)C2)C1` (stereo not drawn): the cytotoxicity at 10 µM was 13.4%.

Take `Fc1cccc(N2CCOC3(CCCN(c4cnccn4)C3)C2)c1` (stereo not drawn): the cytotoxicity at 10 µM was 5.89%.

As to `COc1cccc(CC(=O)N2Cc3nccn3CC(CN(C)C)C2)c1` (stereo not drawn), the cytotoxicity at 10 µM is -135%.

`O=C(c1cnccn1)N1CCC2(CCCN(Cc3ccoc3)C2)C1` (stereo not drawn): the cytotoxicity at 10 µM is -139%.

With `Cc1ccc(-c2csc(N)c2C#N)c(C)c1`, the cytotoxicity at 10 µM came out at 10.5%.

Regarding `O=C(NCCN1CCC(c2cccs2)CC1)c1ccccc1C(F)(F)F`, the cytotoxicity at 10 µM is -20.2%.

With `CN(C)C(=O)CO[C@@H]1CC[C@H]2[C@H]1OCCN2C(=O)C1CCOCC1`, the cytotoxicity at 10 µM is -7.56%.

Turning to `COc1ccc(CCC(=O)N(C)Cc2c(C)nn(C)c2C)cc1`, the cytotoxicity at 10 µM was -0.734%.

With `CC(=O)Nc1ncc(S(=O)(=O)Nc2ccccc2)s1`, the cytotoxicity at 10 µM stood at 6.72%.

As to `CCC(C)c1noc(C2CCN(C(=O)Cn3nc(C)cc3C)CC2)n1` (stereo not drawn), the cytotoxicity at 10 µM amounted to 6.58%.

As to `CC1(c2ncc(CN3CCSCC3)cn2)CCCCO1` (stereo not drawn), the cytotoxicity at 10 µM came to 2.12%.

On to `COc1ccc(S(=O)(=O)N2CCC[C@@H]3CN(C(=O)C4CC4)C[C@@H]32)cc1F`, for which the cytotoxicity at 10 µM amounted to 3.75%.

Regarding `CN(C)C(=O)C1(c2cnccn2)CCCN1C(=O)Cc1ccsc1` (stereo not drawn), the cytotoxicity at 10 µM was -1.84%.

For the compound `O=C(NCC1(O)COCCN(Cc2cccc(O)c2)C1)c1ccccn1` (stereo not drawn), the cytotoxicity at 10 µM was -4.29%.

Regarding `CNC(=O)C1(CCCc2cccnc2)CCCCN1` (stereo not drawn), the cytotoxicity at 10 µM turned out to be 2.34%.

For the compound `Cc1ccc(-n2cnc(Cl)c2CO)cc1`, the cytotoxicity at 10 µM is -0.303%.

`Cc1cnn(Cc2cccc(OCC(N)=O)c2)c1`: the cytotoxicity at 10 µM was -2.84%.

Turning to `CCCN(CC1COc2ccccc2O1)C(=O)CCN1C(=O)CCC1=O` (stereo not drawn), the cytotoxicity at 10 µM is -37%.

Turning to `N#Cc1ccc(CN2CCOCC2)cc1`, the cytotoxicity at 10 µM is -9.32%.

As to `CN(CC(O)C(F)(F)F)C(=O)Nc1cccc(C(F)F)c1` (stereo not drawn), the cytotoxicity at 10 µM was 5.46%.

Take `CN(C)c1cccc(C(=O)Nc2ccn(CCc3ccncc3)n2)c1`: the cytotoxicity at 10 µM was 0.209%.

On to `O=C(NCCNCc1cccc2c1OCCCO2)C1CCCC1`, for which the cytotoxicity at 10 µM turned out to be 8.08%.

Regarding `O=C(C1CC1)N1CCC(c2nc(-c3ccccc3)n[nH]2)CC1`, the cytotoxicity at 10 µM was -4.15%.

`CC(=O)c1cccc(NC(=O)CN2CCCCC2C(=O)N2CCCC2)c1` (stereo not drawn): the cytotoxicity at 10 µM was -8.82%.

Regarding `Cc1ccc(N2CCCC(N(C)Cc3nc(C)c(C)o3)C2)nn1` (stereo not drawn), the cytotoxicity at 10 µM stood at 3.15%.

As to `CSC(C)(C)CNC(=O)NC1CCN(CC=C(C)C)CC1`, the cytotoxicity at 10 µM was -6.45%.

Take `O=C(CCN1CCCC1c1cccc2c1OCCO2)N1CCCCC1` (stereo not drawn): the cytotoxicity at 10 µM is 2.43%.

Turning to `CCC(=O)NC1CCN(c2cccc(OC(F)(F)F)c2)C1=O` (stereo not drawn), the cytotoxicity at 10 µM is -11.5%.

In the case of `Cc1nn(C)c(C)c1OCC(=O)NCC(O)c1ccco1` (stereo not drawn), the cytotoxicity at 10 µM is -4.71%.

With `CCNC(=O)N1CCC(n2ccc(C(F)(F)F)n2)CC1`, the cytotoxicity at 10 µM is 10.5%.

On to `CCc1cc(NC(=O)C(c2cccc(F)c2)N2CCOCC2)[nH]n1` (stereo not drawn), for which the cytotoxicity at 10 µM is -10.3%.

`CC(C(=O)NCc1cn2cc(Br)ccc2n1)S(C)(=O)=O` (stereo not drawn): the cytotoxicity at 10 µM was -16.4%.

Consider `CC(NC(=O)c1csnn1)c1ccc(OCC2CC2)c(F)c1` (stereo not drawn), for which the cytotoxicity at 10 µM was -1%.

As to `O=C(NCCCOCC1CCCO1)c1cccnc1N1CCOCC1` (stereo not drawn), the cytotoxicity at 10 µM stood at 3.68%.

On to `CC(C)(C)c1noc(CNc2ccccc2N2CCC(O)CC2)n1`, for which the cytotoxicity at 10 µM came out at 0.965%.

In the case of `O=C(O)[C@H]1CCCN1CCOc1cccc(Cl)c1`, the cytotoxicity at 10 µM was 17%.

Take `CC(C)(C)CC(=O)NCCCn1cncn1`: the cytotoxicity at 10 µM was -4.34%.

Turning to `O=c1c2cccnc2cnn1CC(O)c1cccc(C(F)(F)F)c1` (stereo not drawn), the cytotoxicity at 10 µM is -3.67%.

For the compound `O=C(Nc1ccc(Cn2cccn2)cc1)N1CCC2(CC1)OCCO2`, the cytotoxicity at 10 µM is 6.09%.

As to `Cc1nn(CC(=O)Nc2cccc(F)c2)c(N)c1C#N`, the cytotoxicity at 10 µM was 17.9%.

For the compound `Cc1nc(CNC(=O)Nc2ccc3c(ccn3CCN(C)C)c2)no1`, the cytotoxicity at 10 µM was -21.8%.

Consider `O=C(CN1CCCc2c(F)cc(Br)cc21)N1CCCC1`, for which the cytotoxicity at 10 µM is -1.26%.

Consider `CNC(=O)CN(C(=O)c1ccc(SC)o1)c1cccc(F)c1`, for which the cytotoxicity at 10 µM came out at 10.3%.

For `CC(C)c1ncc(Cl)c(C(=O)N2CCN(C3CC3)CC2)n1`, the cytotoxicity at 10 µM is 3.78%.

`CCc1nc(C(=O)N2CCN(C)c3ccccc32)c[nH]1`: the cytotoxicity at 10 µM worked out at 1.16%.

On to `Cc1cc2ccccc2n1CC(=O)Nc1ccnn1CC1CCOC1` (stereo not drawn), for which the cytotoxicity at 10 µM was found to be 7.77%.

Consider `O=C1C(N2CCN(c3ccc(O)cc3)CC2)CCN1C1CCOCC1` (stereo not drawn), for which the cytotoxicity at 10 µM is 12.6%.

`Cc1cc(NC(=O)C(c2cccc(F)c2)N2CCOCC2)ccn1` (stereo not drawn): the cytotoxicity at 10 µM amounted to 0.278%.

On to `CSCC(CCO)NC(=O)Nc1cc(C)ccc1C` (stereo not drawn), for which the cytotoxicity at 10 µM is -17%.

Regarding `CC(C)CNC(=O)c1ccc2nnc(C3CCN(S(C)(=O)=O)C3)n2c1` (stereo not drawn), the cytotoxicity at 10 µM turned out to be 5.09%.

For the compound `Cc1nc2c(c(N3CCCOCC3)n1)CCN(c1nccs1)CC2`, the cytotoxicity at 10 µM is 3.08%.

As to `Cc1nc2c(C)cccc2cc1C(=O)N1CCC2(CC1)NCCNC2=O`, the cytotoxicity at 10 µM is -0.0638%.

`Cc1cccc(C)c1OC1CN(Cc2cnc(N3CCCC3)nc2)C1`: the cytotoxicity at 10 µM was 1.35%.

`CNc1ncc(CN(C)Cc2cc(O)c3cc(F)ccc3n2)cn1`: the cytotoxicity at 10 µM was 1.95%.

Regarding `Cc1cc(-n2cccn2)ccc1CN1CCC(O)(CN2CCCCC2)C1` (stereo not drawn), the cytotoxicity at 10 µM turned out to be 6.2%.

Turning to `CC[C@H]1COCCN1C(=O)c1cnc(C(C)C)nc1C`, the cytotoxicity at 10 µM was found to be 8.51%.

On to `CN(CC1Cc2ccccc2CN1C)C(=O)CSc1nccn1C` (stereo not drawn), for which the cytotoxicity at 10 µM is -10.8%.

Take `CCC(C)Oc1ccc(CNCCNC(C)=O)cc1OC` (stereo not drawn): the cytotoxicity at 10 µM was -8.09%.

Take `CC(C(=O)N(C)C)N1CCc2onc(-c3cccc(F)c3)c2C1` (stereo not drawn): the cytotoxicity at 10 µM was -6.93%.

For `OCC1COCCN(Cc2cc(C3CCCCC3)no2)C1` (stereo not drawn), the cytotoxicity at 10 µM worked out at 6.44%.

In the case of `c1ccc(OCc2noc(CN3CCN(C4CCCC4)CC3)n2)cc1`, the cytotoxicity at 10 µM is -6.66%.

With `COCCN1CCC2(CC1)CC(c1ccccc1)C(=O)N2C` (stereo not drawn), the cytotoxicity at 10 µM came to 7.91%.

On to `Cc1nc(CNc2nc3c(s2)c(C)nn3C)cs1`, for which the cytotoxicity at 10 µM is -109%.

Regarding `CCCn1ccnc1CN1CCC(O)(CN2CCCCC2)C1` (stereo not drawn), the cytotoxicity at 10 µM is -6.12%.

In the case of `CC(C)Oc1cccc(CN2CCC(C(C)N3CCOCC3)CC2)c1` (stereo not drawn), the cytotoxicity at 10 µM is -5.84%.

As for `Cc1ncsc1CCCn1ccnc1-c1cc2n(n1)CCCNC2`, the cytotoxicity at 10 µM was 3.28%.

Consider `O=C1N(CCCc2ccccc2)CCCC1(O)CNCc1ccccc1` (stereo not drawn), for which the cytotoxicity at 10 µM turned out to be 10.4%.

Take `CC(NCc1ccccc1Cl)c1ccc2[nH]c(=O)[nH]c2c1` (stereo not drawn): the cytotoxicity at 10 µM is -9.7%.

For the compound `O=C(CSc1ccccc1F)NS(=O)(=O)c1ccc2c(c1)OCCO2`, the cytotoxicity at 10 µM was -4.36%.

On to `CC(=O)Nc1nc(C(=O)N2CCCC2c2noc(C(C)C)n2)cs1` (stereo not drawn), for which the cytotoxicity at 10 µM was -20.1%.

Take `CCn1ccnc1CN1CCCC1c1noc(C2CC2)n1` (stereo not drawn): the cytotoxicity at 10 µM is -17.4%.

As for `Cc1nc(C2CCCN(C(=O)c3cc(Cl)c[nH]3)C2)sc1C` (stereo not drawn), the cytotoxicity at 10 µM is -21.5%.

Regarding `Cc1nc(C)n(C2CCCN(C(=O)c3c[nH]c(C(C)C)n3)C2)n1` (stereo not drawn), the cytotoxicity at 10 µM was -19.9%.

As to `Cc1ccc(CNC(=O)Nc2nnc(C)s2)cn1`, the cytotoxicity at 10 µM is -0.243%.

With `Cc1ccc(CC(=O)N2CCc3nnc(N(C)C)cc3C2)cn1`, the cytotoxicity at 10 µM was -8.16%.

With `Cc1nccn1C1CCCN(C(=O)c2cc3ccccc3[nH]2)C1` (stereo not drawn), the cytotoxicity at 10 µM was -12.2%.

For `COCCc1noc(CN2CCCC(Cn3nc(C)nc3C)C2)n1` (stereo not drawn), the cytotoxicity at 10 µM was -6.41%.

`CN(C)[C@@H]1CN(Cc2ccc(O)cc2)C[C@H]1c1cn(C)c2ccccc12`: the cytotoxicity at 10 µM amounted to 2.39%.

Take `CNC(=O)CN1CC[C@H]2CN(C(=O)c3cc[nH]n3)C[C@H]2C1`: the cytotoxicity at 10 µM stood at 0.53%.

For the compound `Cc1noc(C)c1CN1CCc2ncc(CN3CCCC3)n2CC1`, the cytotoxicity at 10 µM is 0.78%.

On to `Cn1ccc(C(=O)N2CCC[C@]3(C[C@@H](OCc4ccccn4)CO3)C2)n1`, for which the cytotoxicity at 10 µM was 0.333%.

In the case of `O=C(C1CCOCC1)N1CC[C@H]2[C@H]1CCN2c1nncs1`, the cytotoxicity at 10 µM was -4.78%.

On to `CCc1nnc(CN2CCC(C3CCCCCN3C(C)=O)CC2)o1` (stereo not drawn), for which the cytotoxicity at 10 µM was -43%.

Regarding `CCOCc1cnc2n1CCN(Cc1nc(C)cs1)C2C` (stereo not drawn), the cytotoxicity at 10 µM came out at 10.2%.

Turning to `CCn1cc2c(n1)CN(Cc1ccncc1)CC2COCC1CC1` (stereo not drawn), the cytotoxicity at 10 µM is 6.59%.

Values taken from ChEMBL document CHEMBL4513216, “Probing the Open Global Health Chemical Diversity Library for Multistage-Active Starting Points for Next-Generation Antimalarials” (ACS Infect Dis, 2020).
